Drawing on PubChem BioAssay AID651654 (Broad Institute, 2012), this text covers lysis activity for 63 compounds.

Among all 360,000 compounds or so, about 740 (0.21%) were called active. The entries come from a sample that favours actives as a whole. Values without a mark were called inactive.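 Rule for the calls: active = mean lysis activity across replicates of at least 80%, whatever share of replicates individually reach that level; inactive = mean lysis activity below 80%.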

The nature of the assay: Cryptococcus neoformans cell lysis inducers, primary screen, AK release luminescence, single concentration (AID 651654). To be noted: C. neoformans lysis, adenylate kinase release luminescence, 4 h; at 15 µM; hits give high values; normalised: neutral wells 0, clomiphene wells 100. The gist of the method: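 Material – log-phase Cryptococcus neoformans yeast cells · Input – 5 × 10^6 yeast cells/mL · Medium – fresh YPD growth medium · Doses – single compound concentration per well · Timing – static 4 h at 37 °C with compound, 1 h detection · Detection – adenylate kinase release luminescence · Read-out – signal increase indicating cell lysis · Control set – Clomiphene as positive lysis control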
Regarding `C[C@@H]1CN([C@H](C)CO)C(=O)c2cc(C#CC3CC3)cnc2O[C@@H]1CN(C)Cc1cccc(C(=O)O)c1`, the lysis activity is -8.03%. As for `Cc1noc(C)c1S(=O)(=O)Nc1ccc2c(c1)CC(=O)N([C@@H](C)CO)C[C@H](C)[C@@H](CN(C)S(=O)(=O)c1cn(C)cn1)O2`, the lysis activity is 117% (active). For `CO[C@@H]1CN(C)C(=O)c2cc(NC(=O)C3CC3)ccc2OC[C@@H](C)N(Cc2ccc(F)cc2)C[C@@H]1C`, the lysis activity is 1.45%. To `C[C@H]1CCCCO[C@H](CN(C)S(=O)(=O)c2cn(C)cn2)[C@@H](C)CN([C@@H](C)CO)C(=O)c2cc(NC(=O)C3CCCCC3)ccc2O1` belongs -1.38%; to `COc1ccc(NC(=O)N(C)C[C@@H]2OCCCC[C@@H](C)Oc3ccc(NS(=O)(=O)c4c(C)noc4C)cc3C(=O)N([C@H](C)CO)C[C@@H]2C)cc1`, -3%.

For the compound `COc1ccccc1CNC(=O)C[C@H]1CC[C@@H]2[C@H](COC[C@H](O)CN2Cc2ccccc2)O1`, the lysis activity was -1.1%. As for `C[C@H]1CN([C@@H](C)CO)C(=O)c2cc(NC(=O)Nc3ccc4c(c3)OCO4)ccc2O[C@@H]1CN(C)CC1CCCCC1`, the lysis activity is 81.3% (active).

On to `COc1ccccc1-c1ccc2n(c1=O)C[C@@H]1[C@@H](CO)[C@H](C(=O)NCc3ccccc3Cl)N[C@H]21`, for which the lysis activity was -0.428%. To `COc1ccc(CN(C)C[C@@H]2OCCCC[C@H](C)Oc3ccc(NC(=O)c4ccccc4)cc3C(=O)N([C@H](C)CO)C[C@H]2C)cc1` belongs -1.71%; to `COCC(=O)N(C)C[C@H]1Oc2cc(C#C[C@@H](C)O)ccc2S(=O)(=O)N([C@H](C)CO)C[C@H]1C`, 9.52%; to `C[C@H](CO)N1C[C@H](C)[C@@H](CN(C)C(=O)C2CCOCC2)Oc2cc(-c3ccc(C(=O)N(C)C)cc3)ccc2S1(=O)=O`, -2.86%. To `COc1ccc(NC(=O)N[C@@H]2C=C[C@H](CC(=O)NC3CCC3)O[C@@H]2CO)cc1` belongs -0.593%.

As for `C/C=C/c1ccc([C@H]2[C@@H](CO)N(C(C)=O)[C@H]2CN(C)S(C)(=O)=O)cc1`, the lysis activity is -1.56%. As for `CO[C@@H]1CN(C)C(=O)c2ccc(NS(C)(=O)=O)cc2OC[C@@H](C)N(CC2CC2)C[C@@H]1C`, the lysis activity was 2.22%. As for `CC(=O)N1[C@H](CN(CC2CCC2)C(=O)CN(C)C)[C@@H](c2ccccc2)[C@@H]1CO`, the lysis activity was -2.74%. Consider `C[C@H]1CN([C@@H](C)CO)C(=O)c2cccc(NC(=O)Nc3ccccc3)c2O[C@@H]1CN(C)S(C)(=O)=O`, for which the lysis activity was 0.333%. `N#C[C@@H]1[C@@H](c2ccccc2)[C@@H](CO)N1C(=O)Cc1ccccc1`: the lysis activity is 116% (active).

Turning to `COc1cccc(S(=O)(=O)Nc2ccc3c(c2)[C@@H]2C[C@@H](CC(=O)NC4CCCCC4)O[C@H](CO)[C@@H]2O3)c1`, the lysis activity was 2.9%.

Turning to `COc1cccc(S(=O)(=O)N2C[C@@H](O)COC[C@@H]3O[C@H](CC(=O)N4CCN(C)CC4)CC[C@H]32)c1`, the lysis activity is 86.2% (active). Regarding `Cc1cccc(S(=O)(=O)N2CC[C@@H]3[C@H]2c2cc(C#Cc4ccc(F)cc4)ccc2N[C@@H]3CO)c1`, the lysis activity was -3.22%. With `C[C@H](CO)N1C[C@H](C)[C@@H](CN(C)Cc2ccc(C(=O)Nc3ccccc3N)cc2)Oc2c(NC(=O)C3CC3)cccc2C1=O` the figure was -0.959%; with `N#C[C@@H]1[C@@H](c2ccc(-c3ccccc3)cc2)[C@@H](CO)N1C(=O)Cc1ccccc1`, 0.072%. `Cc1noc(C)c1S(=O)(=O)Nc1ccc2c(c1)C(=O)N([C@H](C)CO)C[C@@H](C)[C@@H](CN(C)Cc1ccccc1)OCCCC[C@@H](C)O2`: the lysis activity was 0.357%. For `O=C(Nc1ccccc1)N1C[C@H]2[C@@H](c3ccccc31)[C@@H](CO)N2Cc1cocn1`, the lysis activity is -2.69%. Turning to `COc1cccc(S(=O)(=O)N(C)C[C@@H]2Oc3ncc(-c4cccc(C(=O)N(C)C)c4)cc3C(=O)N([C@H](C)CO)C[C@@H]2C)c1`, the lysis activity was 2.06%.

`O=C(N[C@H]1CC[C@@H](CCNS(=O)(=O)c2ccccc2)O[C@H]1CO)c1cccnc1`: the lysis activity is -5.13%.

On to `CO[C@H]1CN(C)C(=O)c2cc(NS(=O)(=O)CC(F)(F)F)ccc2OC[C@@H](C)N(Cc2nccs2)C[C@@H]1C`, for which the lysis activity was 0.476%. To `C[C@@H]1CN([C@H](C)CO)C(=O)c2cc(NS(=O)(=O)c3cn(C)cn3)ccc2O[C@@H](C)CCCCO[C@H]1CN(C)C` belongs 109% (active). `COc1ccc(S(=O)(=O)N2C[C@H](O)COC[C@@H]3O[C@H](CC(=O)NCCN4CCCCC4)CC[C@H]32)cc1`: the lysis activity is 0.16%. Regarding `CN(C)C(=O)C[C@H]1CC[C@@H](NC(=O)C2CC2)[C@@H](CO)O1`, the lysis activity was -0.137%. To `CC(=O)N1[C@H](CO)[C@@H](c2ccc(-c3ccc(F)cc3)cc2)[C@H]1CNC(=O)C1CC1` belongs -1.15%; to `COc1ccccc1S(=O)(=O)N[C@@H]1CC[C@@H](CCn2cc(C3CCCCC3)nn2)O[C@H]1CO`, 18.5%. Turning to `C[C@@H]1CN([C@H](C)CO)C(=O)Cc2cc(NC(=O)Nc3cccc4ccccc34)ccc2O[C@@H]1CN(C)Cc1ccc(C(F)(F)F)cc1`, the lysis activity is 0.378%. For `Cc1ccc(OCC(=O)Nc2ccc(C(=O)O)cc2NC(=O)COc2ccc(C)c(C)c2)cc1C`, the lysis activity is -1.83%. On to `O=C(c1ccncc1)N1CC[C@@H]2[C@H]1c1cc(Br)ccc1N[C@@H]2CO`, for which the lysis activity was -16.8%. For `CN1CCN(C(=O)c2cc3c(c(-c4cccc(-c5ccc(C(=O)N(C)C)cc5)c4)n2)[C@@H](CCO)N([S@](=O)C(C)(C)C)C3)CC1`, the lysis activity is -8.88%.

With `COc1cccc(-c2ccc3n(c2=O)C[C@@H]2[C@@H](CO)[C@H](C(=O)NCC4CC4)N(C(=O)NC(C)C)[C@H]32)c1`, the lysis activity is -2.16%. To `C[C@H](CO)N1C[C@H](C)[C@H](CN(C)Cc2ccc(C(F)(F)F)cc2)Oc2c(NC(=O)C3CCOCC3)cccc2C1=O` belongs 0.0275%; to `COCC(=O)N(C)C[C@@H]1Oc2cc(C#CCC(C)C)ccc2S(=O)(=O)N([C@@H](C)CO)C[C@@H]1C`, 0.182%; to `C[C@H](NC(=O)C[C@@H]1CC[C@@H](NC(=O)Cc2ccccn2)[C@@H](CO)O1)c1ccccc1`, 0.182%. For the compound `CCCNC(=O)N1[C@@H]2c3cccc(=O)n3C[C@H]1[C@H](CO)[C@H]2C(=O)NCC(F)(F)F`, the lysis activity was -3.09%. Turning to `CCN(C[C@H]1[C@H](c2ccccc2)[C@H](CO)N1C(=O)C1CC1)C(=O)NC1CCCC1`, the lysis activity is 3.3%.

Consider `Cc1noc(C)c1S(=O)(=O)Nc1ccc2c(c1)CC(=O)N([C@H](C)CO)C[C@H](C)[C@H](CN(C)S(=O)(=O)c1cn(C)cn1)O2`, for which the lysis activity was -4.65%.

Consider `O=C(C[C@@H]1CC[C@@H]2[C@H](COC[C@H](O)CN2Cc2cccc(-c3ccncc3)c2)O1)N1CCOCC1`, for which the lysis activity was -0.0585%. With `O=C(C[C@@H]1C[C@H]2c3cc(NC(=O)Nc4ccccc4)ccc3O[C@H]2[C@@H](CO)O1)NCc1cccnc1` the figure was -4.19%; with `C[C@@H]1CN([C@H](C)CO)C(=O)CCCn2nncc2CO[C@@H]1CN(C)C`, -1.91%; with `O=C(C[C@@H]1C=C[C@@H](NC(=O)c2ccc3c(c2)OCO3)[C@H](CO)O1)NC1Cc2ccccc2C1`, 1.22%.

As to `C[C@@H]1CN([C@H](C)CO)C(=O)CCCn2cc(nn2)CO[C@@H]1CN(C)Cc1ccccc1C(=O)O`, the lysis activity was -0.638%. Turning to `CC(C)NC(=O)N(C)C[C@H]1Oc2c(NC(=O)c3ccncc3)cccc2C(=O)N([C@@H](C)CO)C[C@H]1C`, the lysis activity was -2.5%. In the case of `CCCNC(=O)N1[C@H](CNC(=O)c2cccc(F)c2)[C@H](c2ccccc2)[C@@H]1CO`, the lysis activity is -0.391%. Regarding `O=C(C[C@H]1CC[C@H]2[C@@H](COC[C@H](O)CN2C(=O)Nc2ccc(Cl)cc2)O1)NCC1CC1`, the lysis activity was -8.94%.

Consider `CCCC#Cc1ccc2c(c1)O[C@@H](CN(C)C(=O)c1cccnc1)[C@H](C)CN([C@H](C)CO)S2(=O)=O`, for which the lysis activity was -4.36%. For `C[C@@H]1CN([C@@H](C)CO)C(=O)Cc2cc(NC(=O)NC3CCCCC3)ccc2O[C@H]1CN(C)C(=O)Nc1ccc(C(F)(F)F)cc1`, the lysis activity is 51.4%. Take `O=C(C[C@H]1CC[C@@H]2[C@H](COC[C@@H](O)CN2C(=O)Nc2ccc(Cl)cc2)O1)NC1Cc2ccccc2C1`: the lysis activity was -3.01%. With `C[C@@H]1CN([C@@H](C)CO)S(=O)(=O)c2ccc(C#Cc3ccc(F)cc3)cc2O[C@@H]1CN(C)CC1CC1`, the lysis activity was 0.211%. With `CCC(=O)Nc1ccc2c(c1)C(=O)N(C)C[C@H](OC)[C@H](C)CN(Cc1ccccc1F)[C@H](C)CO2`, the lysis activity is 3.58%. On to `CCCNC(=O)[C@@H]1[C@@H](CO)[C@@H]2Cn3c(cccc3=O)[C@H]1N2C(=O)C1CC1`, for which the lysis activity was 1.83%.

Take `CC(C)NC(=O)N[C@@H]1C=C[C@@H](CC(=O)N2CCCCC2)O[C@@H]1CO`: the lysis activity was 1.39%. Turning to `COCC(=O)Nc1ccc2c(c1)[C@H]1C[C@H](CC(=O)OC)O[C@@H](CO)[C@H]1O2`, the lysis activity is -5.98%. `COc1cccc(S(=O)(=O)Nc2ccc3c(c2)[C@H]2C[C@H](CC(=O)O)O[C@H](CO)[C@H]2O3)c1`: the lysis activity is -0.106%. On to `CO[C@@H]1CN(C)C(=O)c2cc(NC(=O)C3CC3)ccc2OC[C@H](C)N(Cc2ccc(F)cc2)C[C@@H]1C`, for which the lysis activity is 0.205%. Regarding `O=C(C[C@H]1CC[C@H](NC(=O)C2CCC2)[C@@H](CO)O1)Nc1nccs1`, the lysis activity was 5.79%. Take `C/C=C/c1cnc2c(c1)C(=O)N([C@@H](C)CO)C[C@@H](C)[C@H](CN(C)Cc1cncnc1)O2`: the lysis activity is -1.92%.
